{"source": "paper PMC10646973", "about": "(Biochemistry, 2023)", "key": {"[1]": {"test_system": "protein arginine and protein lysine methyltransferases (PRMTs and PKMTs) in HT-29 colorectal cells", "experiment": "Protein methylation marks", "format": "cell-based", "settings": "HT-29 cells, 6 days, positive control", "outline": "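HT-29 colorectal cells were exposed to the test compound for 6 days. Soluble protein was then extracted and immunoblotted for symmetric dimethylarginine, asymmetric dimethylarginine and trimethyl-lysine marks. The SDMA positive control was a PRMT5-specific inhibitor, and the ADMA positive control was a type I PRMT (PRMT1/4) inhibitor.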"}, "[2]": {"test_system": "PNMT", "settings": "read-out: apparent IC50; cited from earlier work"}}}
{"smiles": "CC(=O)N1CCC(Nc2cc(C(=O)NC[C@H](O)CN3CCc4ccccc4C3)ncn2)CC1", "note": "[GSK3326595, reference compound]", "values": [{"measurement": "SDMA (Western blot)", "setting": "[1]", "value": "no band corresponding to SDMA"}]}
{"smiles": "CC(C)Oc1ccc(-c2c[nH]cc2CN(C)CCN)cc1", "note": "[MS023, reference compound]", "values": [{"measurement": "ADMA (Western blot)", "setting": "[1]", "value": "no evidence of ADMA"}]}
{"smiles": "NC(=O)c1cccc(C#CCN(CC[C@H](N)C(=O)O)C[C@H]2O[C@@H](n3cnc4c(N)ncnc43)[C@H](O)[C@@H]2O)c1", "note": "[LL320]", "values": [{"measurement": "IC50", "setting": "[2]", "value": "> 100", "unit": "µM"}]}
